Series [1] deals with Rattus norvegicus. The series can be described thus: Antiinflammatory activity against carrageenan-induced paw edema in Albino rat assessed as oedema inhibition relative to control at 20 mg/kg, po. The class given is functional. The gist of the method:
(§1)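 Rats given test compound orally; 30 min later, 0.2 mL of 1% carrageenan in 0.9% NaCl injected subcutaneously into plantar aponeurosis of the hind paw. Paw volume measured by water plethysmometer before and at 3 h. Mean paw-volume increase compared with a carrageenan-only control group of five rats. % inhibition = (1 − Gt/Gc) × 100. Values are means of three determinations.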
In general terms: The carrageenan paw model is a standard test of acute inflammation.

Series [2] deals with Rattus norvegicus. The series can be described thus: Antiinflammatory activity against carrageenan-induced paw edema in Albino rat assessed as oedema inhibition relative to control at 80 mg/kg, po. The class given is functional. Put shortly: as §1
For series [3], the system named is Rattus norvegicus. The series can be described thus: Antiinflammatory activity against carrageenan-induced paw edema in Albino rat assessed as oedema inhibition relative to control at 40 mg/kg, po. Format: functional. Put shortly: as §1
Series [4] concerns Rattus norvegicus. The series can be described thus: Toxicity in rat assessed as incidence of hyperaemia at 100 mg/kg, po. Format: organism-based. On the set-up: dose 100 mg/kg, route oral. As to conditions: in vivo. Put shortly: (§2)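 Groups of 10 rats (200–230 g), fasted 24 h, dosed orally; controls untreated. Sacrificed 5 h after dosing. Stomach and small intestine examined under microscope for hyperaemia, epithelial shedding, petechiae, frank haemorrhage, erosion or discrete ulceration with or without perforation. Result expressed as percentage of animals affected.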

In series [5] the test system is Rattus norvegicus. Kind of series: Toxicity in rat assessed as incidence of hyperaemia at 200 mg/kg, po. Further details: dose 200 mg/kg, route oral. The class given is organism-based. The note with it: in vivo. The gist of the method:
as §2

The test system of series [6] is Rattus norvegicus. The series can be described thus: Toxicity in rat assessed as incidence of hyperaemia at 400 mg/kg, po. Format: organism-based. Further details: dose 400 mg/kg, route oral. The note with it: in vivo. Put shortly: as §2
Series [7] concerns Rattus norvegicus. Kind of series: Toxicity in rat assessed as incidence of ulcer at 200 mg/kg, po. Format: organism-based. Further details: dose 200 mg/kg, route oral. The note with it: in vivo. The gist of the method:
as §2

The subject of series [8] is Rattus norvegicus. Kind of series: Toxicity in rat assessed as incidence of ulcer at 100 mg/kg, po. Further details: dose 100 mg/kg, route oral. The class given is organism-based. As to conditions: in vivo. Put shortly:
as §2

Series [9] deals with Rattus norvegicus. The series can be described thus: Toxicity in rat assessed as incidence of ulcer at 400 mg/kg, po. The class given is organism-based. Further details: dose 400 mg/kg, route oral. As to conditions: in vivo. The gist of the method: as §2
The next series is filed under the species Oryctolagus cuniculus. Kind of series: Inhibition of rabbit microsomal COX at 10 uM. The gist of the method:
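COX source: microsomal pellet from minced, homogenized rabbit distal colon mucosa in 0.1 M Tris, pH 8.0, used immediately. Microsomes preincubated with test agent 10 min at 37 °C in Tris-HCl pH 8.0 with 2 mM glutathione, 5 mM L-tryptophan and 1 µM haematin. Then 20 µM arachidonic acid plus [1-14C] tracer added for 5 min at 37 °C. PGE2 separated by isocratic HPLC; co-eluting radioactivity counted by scintillation. % inhibition calculated versus paired controls.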

Series [10] concerns Rattus norvegicus. Kind of series: Antiinflammatory activity against carrageenan-induced paw edema in po dosed Albino rat assessed as oedema inhibition. Format: functional.
Series [11] can be described thus: Toxicity in ip dosed Albino mouse. The class given is organism-based. The note with it: in vivo, read-out: ALD50. The gist of the method: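 Albino mice, 25–30 g, groups of 10, given test compounds intraperitoneally at different dose levels. Mortality per group recorded 24 h after dosing. Approximate 50% lethal dose (ALD50) calculated from mortality data by the Smith method.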

From ChEMBL document CHEMBL1147917, “Synthesis and crystallographic analysis of benzophenone derivatives--the potential anti-inflammatory agents” (Bioorg Med Chem, 2007) come the findings set out here.

Activity calls are given as the source filed them. The calls are words filed in the database; no cut-off is given here. A value given as a limit tells only on which side of the number the result lay.

As for `O=C(Oc1ccc(Br)cc1C(=O)c1ccc(Cl)cc1)c1ccc(Cl)cc1`, the inhibition in vivo at 20 mg/kg in the series with Rattus norvegicus [1] was determined as 23.4%. Further, the inhibition in vivo at 80 mg/kg in the series on Rattus norvegicus [2] was 77.1%. The inhibition in vivo at 40 mg/kg in the series on Rattus norvegicus [3] stood at 46.5%. For the same molecule, the Activity in the series on Rattus norvegicus [4] is on record as 50%; in the series with Rattus norvegicus [5] it was 70%; in the series on Rattus norvegicus [6], 100%; in the series with Rattus norvegicus [7] it was 10%; with Rattus norvegicus [8] it was 5%; in the series with Rattus norvegicus [9] it was 25%. In the series filed under Oryctolagus cuniculus, this molecule returned an inhibition of 87%. In addition, the 50% effective dose (ED50) in the series with Rattus norvegicus [10] turned out to be 61.5 mg/kg. The LD50 in series [11] is above 1000 mg/kg.

Regarding `Cc1ccc(OC(=O)c2ccccc2)c(C(=O)c2ccccc2)c1`, the inhibition in vivo at 20 mg/kg in the series with Rattus norvegicus [1] was 15.1%. In addition, in the series on Rattus norvegicus [2], the inhibition in vivo at 80 mg/kg was 56.4%. Moreover, the inhibition in vivo at 40 mg/kg in the series with Rattus norvegicus [3] came out at 29.9%. The Activity in the series with Rattus norvegicus [4] turned out to be 40%; with Rattus norvegicus [5], 60%; in the series on Rattus norvegicus [6], 100%; with Rattus norvegicus [7], 20%; in the series on Rattus norvegicus [8] it was 10%; with Rattus norvegicus [9], 40%. In the series listed under Oryctolagus cuniculus, this molecule came in with an inhibition of 20%. In addition, in the series on Rattus norvegicus [10], the ED50 was determined as 78.6 mg/kg. For the same molecule, the LD50 in [11] is above 1000 mg/kg.

As for `Cc1ccc(C(=O)Oc2ccc(C)cc2C(=O)c2ccc(C)cc2)cc1`, the inhibition in vivo at 20 mg/kg in the series on Rattus norvegicus [1] turned out to be 20.6%. Further, the inhibition in vivo at 80 mg/kg in the series on Rattus norvegicus [2] was determined as 60.1%. Moreover, in the series on Rattus norvegicus [3], the inhibition in vivo at 40 mg/kg was 30.5%. Also, the Activity with Rattus norvegicus [4] was determined as 40%; in the series with Rattus norvegicus [5] it was 60%; in the series with Rattus norvegicus [6] it was 80%; with Rattus norvegicus [7], 15%; with Rattus norvegicus [8] it was 10%; with Rattus norvegicus [9], 20%. In the series filed under Oryctolagus cuniculus, this molecule registered an inhibition of 65%. For the same molecule, in the series with Rattus norvegicus [10], the median effective dose (ED50) was 76.2 mg/kg. Besides, in series [11], the LD50 was above 1000 mg/kg.

`CCCCC1C(=O)N(c2ccccc2)N(c2ccccc2)C1=O` [PHENYLBUTAZONE]: in the series with Rattus norvegicus [1], the inhibition in vivo at 20 mg/kg is 30.1%. Besides, the inhibition in vivo at 80 mg/kg with Rattus norvegicus [2] is 55.1%. In addition, in the series with Rattus norvegicus [3], the inhibition in vivo at 40 mg/kg came to 33%. For the same molecule, the Activity in the series on Rattus norvegicus [4] amounted to 25%; with Rattus norvegicus [5] it was 50%; in the series on Rattus norvegicus [6], 80%; with Rattus norvegicus [7], 65%; with Rattus norvegicus [8], 35%; in the series with Rattus norvegicus [9] it was 90%. Further, in the series filed under Oryctolagus cuniculus, the inhibition came out at 85%.

In the case of `Cc1ccc(OC(=O)c2ccccc2)c(C(=O)c2cccc(F)c2)c1`, in the series on Rattus norvegicus [1], the inhibition in vivo at 20 mg/kg came out at 18.5%. In addition, the inhibition in vivo at 80 mg/kg with Rattus norvegicus [2] was found to be 40.5%. The inhibition in vivo at 40 mg/kg in the series on Rattus norvegicus [3] amounted to 30.2%. For the same molecule, the Activity in the series on Rattus norvegicus [4] is listed as 25%; with Rattus norvegicus [5] it was 40%; in the series on Rattus norvegicus [6], 50%; in the series with Rattus norvegicus [7], 65%; in the series on Rattus norvegicus [8], 50%; in the series on Rattus norvegicus [9] it was 75%. Besides, the result in the series listed under Oryctolagus cuniculus was inactive. Besides, the ED50 in the series on Rattus norvegicus [10] turned out to be 75.5 mg/kg. Moreover, the LD50 in series [11] was above 1000 mg/kg.

As to `CC(=O)Oc1ccccc1C(=O)O` [ASPIRIN], the inhibition in vivo at 20 mg/kg with Rattus norvegicus [1] worked out at 29.5%. In addition, in the series with Rattus norvegicus [2], the inhibition in vivo at 80 mg/kg was found to be 55.1%. For the same molecule, in the series with Rattus norvegicus [3], the inhibition in vivo at 40 mg/kg turned out to be 30.5%. Further, the Activity stood at 25% in the series with Rattus norvegicus [4]; 55% with Rattus norvegicus [5]; 85% with Rattus norvegicus [6]; 90% in the series on Rattus norvegicus [7]; 75% in the series on Rattus norvegicus [8]; 85% in the series on Rattus norvegicus [9]. The molecule also came in with an inhibition in the series listed under Oryctolagus cuniculus of 95%. Also, the 50% effective dose (ED50) in the series on Rattus norvegicus [10] was found to be 95.5 mg/kg.

As to `Cc1ccc(OC(=O)c2cccc(Cl)c2)c(C(=O)c2cccc(Cl)c2)c1`, the inhibition in vivo at 20 mg/kg in the series on Rattus norvegicus [1] came to 15.1%. Moreover, the inhibition in vivo at 80 mg/kg in the series on Rattus norvegicus [2] was 56.4%. In the series with Rattus norvegicus [3], the inhibition in vivo at 40 mg/kg came to 29.9%. Besides, the Activity is listed as 25% in the series with Rattus norvegicus [4]; 40% in the series on Rattus norvegicus [5]; 50% in the series on Rattus norvegicus [6]; 65% in the series with Rattus norvegicus [7]; 50% in the series with Rattus norvegicus [8]; 75% with Rattus norvegicus [9]. The result in the series filed under Oryctolagus cuniculus was inactive. Also, the median effective dose (ED50) in the series on Rattus norvegicus [10] was found to be 55.7 mg/kg. The LD50 in [11] was above 1000 mg/kg.

For orientation: inhibition in vivo means the relative decrease from the control value, in per cent. One may read the inhibition as the change of the read-out against control, counted positive when it falls. A lower inhibition goes with a weak effect. Broadly, the ED50 is the dose at which the effect has come halfway, by size or by number of responders.
